Test results from ChEMBL document CHEMBL2040734, “Benzothiazoles: search for anticancer agents” (2012).

What was measured:
Type in all cases: functional
UO-31 [1] = assay: Cytotoxicity against human UO31 cells assessed as cell growth at 1 uM after 48 hrs by sulforhodamine B assay; settings: UO-31, 48 h, read-out: Activity
HCT-15 [2] = assay: Cytotoxicity against human HCT15 cells assessed as cell growth at 10 uM after 48 hrs by sulforhodamine B assay; settings: HCT-15, 48 h, read-out: Activity
In short: (§1)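 Five-dose NCI panel run at 0.01, 0.1, 1, 10 and 100 µM. Cells were in RPMI 1640 with 5% FBS and 2 mM L-glutamine, seeded at 5000–40,000 cells/well and pre-incubated 24 h. Drug was diluted from a DMSO stock into medium with 50 µg/ml gentamicin. Exposure was 48 h at 37 °C, 5% CO2. Cells were fixed with cold TCA and stained with 0.4% SRB, read at 515 nm. Percent growth came from time-zero, control and test absorbances.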

Malme-3M [3] = assay: Cytotoxicity against human MALME-3M cells assessed as cell growth at 0.01 uM after 48 hrs by sulforhodamine B assay; settings: read-out: Activity
NCI-H522 = assay: Growth inhibition of human NCI-H522 cells after 48 hrs by sulforhodamine B assay; settings: NCI-H522, 48 h
In short: (§2)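 Adherent NCI-60 lines were grown in RPMI 1640 with 5% FBS and 2 mM L-glutamine, plated at 5000–40,000 cells/well and preincubated 24 h. They were then exposed to five concentrations (0.01–100 µM, from a DMSO stock) for 48 h at 37 °C, 5% CO2. Cells were fixed with cold TCA (10% final, 60 min, 4 °C) and stained with 0.4% SRB. Dye was solubilized in 10 mM Tris base and A515 read. GI50 was derived from time-zero, control and treated absorbances.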

SK-MEL-2 [4] = assay: Growth inhibition of human SK-MEL-2 cells after 48 hrs by sulforhodamine B assay; settings: SK-MEL-2, 48 h; in short: as §2
MDA-MB-231 [5] = assay: Cytotoxicity against human MDA-MB-231 cells assessed as cell growth at 0.1 uM after 48 hrs by sulforhodamine B assay; settings: MDA-MB-231, 48 h, read-out: Activity
UACC-62 = assay: Cytotoxicity against human UACC62 cells assessed as cell growth at 10 '-5 M after 48 hrs by sulforhodamine B assay; settings: UACC-62, 48 h, read-out: Activity
SF-268 = assay: Cytotoxicity against human SF268 cells assessed as cell growth at 0.01 uM after 48 hrs by sulforhodamine B assay; settings: SF-268, 48 h, read-out: Activity
HL-60(TB) [6] = assay: Cytotoxicity against human HL-60(TB) cells assessed as cell growth at 0.01 uM after 48 hrs by sulforhodamine B assay; settings: HL-60, 48 h, read-out: Activity
In short: (§3)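 NCI five-dose screen on the HL-60(TB) leukaemia line, grown in RPMI 1640 with 5% FBS and 2 mM L-glutamine and plated for 24 h before dosing. DMSO stocks were diluted in medium. Cells were exposed 48 h at 37 °C, then settled cells were fixed in 16% TCA (final) and stained with SRB, absorbance 515 nm. Percent growth = (Ti−Tz)/(C−Tz)×100, or (Ti−Tz)/Tz×100 when Ti<Tz.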

IGROV-1 [7] = assay: Cytotoxicity against human IGROV1 cells assessed as cell growth at 0.01 uM after 48 hrs by sulforhodamine B assay; settings: IGROV-1, 48 h, read-out: Activity
OVCAR-5 = assay: Cytotoxicity against human OVCAR5 cells assessed as cell growth at 10 uM after 48 hrs by sulforhodamine B assay; settings: OVCAR-5, 48 h, read-out: Activity
NCI/ADR-RES = assay: Cytotoxicity against human NCI/ADR-RES cells assessed as cell growth at 10 uM after 48 hrs by sulforhodamine B assay; settings: read-out: Activity
DU-145 = assay: Cytotoxicity against human DU145 cells assessed as cell growth at 100 uM after 48 hrs by sulforhodamine B assay; settings: DU-145, 48 h, read-out: Activity; in short: as §1
Malme-3M [8] = assay: Cytotoxicity against human MALME-3M cells assessed as cell growth at 1 uM after 48 hrs by sulforhodamine B assay; settings: read-out: Activity
NCI-H460 = assay: Cytotoxicity against human NCI-H460 cells assessed as cell growth at 10 '-5 M after 48 hrs by sulforhodamine B assay; settings: NCI-H460, 48 h, read-out: Activity
SNB-19 = assay: Cytotoxicity against human SNB19 cells assessed as cell growth at 0.01 uM after 48 hrs by sulforhodamine B assay; settings: SNB-19, 48 h, read-out: Activity
IGROV-1 [9] = assay: Cytotoxicity against human IGROV1 cells assessed as cell growth at 10 uM after 48 hrs by sulforhodamine B assay; settings: IGROV-1, 48 h, read-out: Activity
HL-60(TB) [10] = assay: Cytotoxicity against human HL-60(TB) cells assessed as cell growth at 100 uM after 48 hrs by sulforhodamine B assay; settings: HL-60, 48 h, read-out: Activity; in short: as §3
HCT-15 [11] = assay: Cytotoxicity against human HCT15 cells assessed as cell growth at 1 uM after 48 hrs by sulforhodamine B assay; settings: HCT-15, 48 h, read-out: Activity; in short: as §1
M14 = assay: Cytotoxicity against human M14 cells assessed as cell growth at 0.1 uM after 48 hrs by sulforhodamine B assay; settings: M14, 48 h, read-out: Activity
MDA-MB-468 = assay: Growth inhibition of human MDA-MB-468 cells after 48 hrs by sulforhodamine B assay; settings: MDA-MB-468, 48 h; for CC50: read-out: LC50 (the source's name); in short: as §2
PC-3 = assay: Cytotoxicity against human PC3 cells assessed as cell growth at 0.1 uM after 48 hrs by sulforhodamine B assay; settings: PC-3, 48 h, read-out: Activity
SK-MEL-2 [12] = assay: Cytotoxicity against human SK-MEL-2 cells assessed as cell growth at 0.01 uM after 48 hrs by sulforhodamine B assay; settings: SK-MEL-2, 48 h, read-out: Activity
OVCAR-8 = assay: Growth inhibition of human OVCAR8 cells after 48 hrs by sulforhodamine B assay; settings: OVCAR-8, 48 h; in short: as §2
IGROV-1 [13] = assay: Growth inhibition of human IGROV1 cells after 48 hrs by sulforhodamine B assay; settings: IGROV-1, 48 h; in short: as §2
OVCAR-4 = assay: Growth inhibition of human OVCAR4 cells after 48 hrs by sulforhodamine B assay; settings: OVCAR-4, 48 h; in short: as §2
UO-31 [14] = assay: Cytotoxicity against human UO31 cells assessed as cell growth at 10 uM after 48 hrs by sulforhodamine B assay; settings: UO-31, 48 h, read-out: Activity
UACC-257 = assay: Cytotoxicity against human UACC257 cells assessed as cell growth at 0.1 uM after 48 hrs by sulforhodamine B assay; settings: UACC-257, 48 h, read-out: Activity
MDA-MB-231 [15] = assay: Cytotoxicity against human MDA-MB-231 cells assessed as cell growth at 10 '-5 M after 48 hrs by sulforhodamine B assay; settings: MDA-MB-231, 48 h, read-out: Activity
[16] = read-out: LC50 (the source's name)

## Cc1ccc2nc(Nc3c(C)cccc3C)sc2c1
UO-31 [1]
  growth at 1 µM: 73%
HCT-15 [2]
  growth at 10 µM: 23%
Malme-3M [3]
  growth at 0.01 µM: 102%
NCI-H522
  GI50: 0.552 µM
  TGI: > 100 µM
NCI-H522; [16]
  CC50: > 100 µM
SK-MEL-2 [4]
  LC50 (concentration killing 50% of cells present at time zero): > 100 µM
  TGI: > 100 µM
MDA-MB-231 [5]
  growth at 0.1 µM: 84%
UACC-62
  growth at 10 µM: 35.7%
SF-268
  growth at 0.01 µM: 94%
HL-60(TB) [6]
  growth at 0.01 µM: 107%
IGROV-1 [7]
  growth at 0.01 µM: 107%
OVCAR-5
  growth at 10 µM: 65%
NCI/ADR-RES
  growth at 10 µM: 22%
DU-145
  growth at 100 µM: 65%
Malme-3M [8]
  growth at 1 µM: 57%
NCI-H460
  growth at 10 µM: 22.7%
SNB-19
  growth at 0.01 µM: 94%
IGROV-1 [9]
  growth at 10 µM: 42%
HL-60(TB) [10]
  growth at 100 µM: 53%
HCT-15 [11]
  growth at 1 µM: 48%
M14
  growth at 0.1 µM: 104%
MDA-MB-468
  GI50: 0.33 µM
  TGI: > 100 µM
  CC50: > 100 µM
PC-3
  growth at 0.1 µM: 94%
SK-MEL-2 [12]
  growth at 0.01 µM: 94%
OVCAR-8
  GI50: 57.9 µM
  TGI: > 100 µM
OVCAR-8; [16]
  CC50: > 100 µM
IGROV-1 [13]
  GI50: 4.16 µM
  LC50 (50% net cell kill): > 100 µM
  TGI: > 100 µM
OVCAR-4
  GI50: > 100 µM
  LC50: > 100 µM
  TGI: > 100 µM
UO-31 [14]
  growth at 10 µM: 49%
UACC-257
  growth at 0.1 µM: 99%
MDA-MB-231 [15]
  growth at 10 µM: 47%

## Clc1cccc(Cl)c1Nc1nc2cccc(Cl)c2s1
UO-31 [1]
  growth at 1 µM: 26%
HCT-15 [2]
  growth at 10 µM: -85%
Malme-3M [3]
  growth at 0.01 µM: 101%
NCI-H522
  GI50: 1.02 µM
  TGI: 2.61 µM
SK-MEL-2 [4]
  GI50: 1.43 µM
  TGI: 3.35 µM
MDA-MB-231 [5]
  growth at 0.1 µM: 81%
UACC-62
  growth at 10 µM: -62.9%
SF-268
  growth at 0.01 µM: 98%
HL-60(TB) [6]
  growth at 0.01 µM: 104%
IGROV-1 [7]
  growth at 0.01 µM: 114%
OVCAR-5
  growth at 10 µM: -93%
NCI/ADR-RES
  growth at 10 µM: -72%
DU-145
  growth at 100 µM: -85%
Malme-3M [8]
  growth at 1 µM: 52%
NCI-H460
  growth at 10 µM: -57.9%
SNB-19
  growth at 0.01 µM: 91%
IGROV-1 [9]
  growth at 10 µM: -55%
HL-60(TB) [10]
  growth at 100 µM: -57%
HCT-15 [11]
  growth at 1 µM: 59%
M14
  growth at 0.1 µM: 101%
MDA-MB-468
  GI50: 0.343 µM
  TGI: 1.74 µM
  CC50: 5.79 µM
PC-3
  growth at 0.1 µM: 81%
SK-MEL-2 [12]
  growth at 0.01 µM: 98%
OVCAR-8
  GI50: 1.15 µM
  TGI: 2.83 µM
IGROV-1 [13]
  GI50: 1.12 µM
  LC50 (50% net cell kill): 8.96 µM
  TGI: 3.17 µM
OVCAR-4
  GI50: 0.708 µM
  LC50: 5.05 µM
  TGI: 2.14 µM
UO-31 [14]
  growth at 10 µM: -91%
UACC-257
  growth at 0.1 µM: 101%
MDA-MB-231 [15]
  growth at 10 µM: -66.8%
